Test results published in ChEMBL document CHEMBL4043300, “2 H-1,2,3-Triazole-Based Dipeptidyl Nitriles: Potent, Selective, and Trypanocidal Rhodesain Inhibitors by Structure-Based Design” (J Med Chem, 2018).
Converted amounts (≈) assume the structure as drawn.

Tests used:
[1] = test system: Trypanosoma brucei rhodesiense; assay: Antitrypanosomal activity against bloodstream form of Trypanosoma brucei rhodesiense STIB 900 assessed as parasite growth inhibition after 72 hrs by Alamar blue assay; type: functional; conditions: STIB 900, 72 h
Summary of the method: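 Standard 72 h growth-inhibition assay with STIB 900 bloodstream trypomastigotes and Alamar Blue read-out. Value is the mean of at least 2 measurements.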

[2] = Octanol-water intrinsic distribution co-efficient, log D of the compound at 100 uM at pH 7.4 after 16 to 22 hrs by CAMDIS assay; type: physicochemical
Summary of the method: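 Octanol/aqueous buffer (pH 7.4) intrinsic distribution coefficient measured in the CAMDIS carrier-mediated distribution system.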

[3] = Solubility of the compound at pH 6.5 by LYSA; type: physicochemical; conditions: buffer
Summary of the method: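 Lyophilization solubility assay at pH 6.5.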

Rhodesain = Rhodesain (Trypanosoma brucei rhodesiense, UniProt Q95PM0); assay: Inhibition of Trypanosoma brucei rhodesiense rhodesain using Cbz-Phe-Arg-AMC as substrate by fluorimetric method
Summary of the method: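 Fluorescence-based assay run at 25 °C in 50 mM sodium acetate pH 5.5 with 5 mM EDTA, 200 mM NaCl and 0.005% Brij35. IC50 values were converted to Ki with the Cheng-Prusoff equation. Values are the average of two measurements, each done in duplicate.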

Procathepsin L = Procathepsin L (Homo sapiens, UniProt P07711); assay: Inhibition of human CatL using Cbz-Phe-Arg-AMC as substrate measured over 30 mins by fluorimetric method
Summary of the method: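 Human cathepsin L in a fluorimetric assay in 50 mM Tris pH 6.5, 5 mM EDTA, 200 mM NaCl, 0.005% Brij35 at 25 °C. Ki was calculated from IC50 by Cheng-Prusoff. Value is the average of two measurements, each in duplicate.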

[4] = Selectivity index, ratio of Ki for human CatL to Ki for Trypanosoma brucei rhodesiense rhodesain
Summary of the method: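 Ki(hCatL)/Ki(RD). Fluorimetric assays at 25 °C: RD in 50 mM sodium acetate pH 5.5; hCatL in 50 mM Tris pH 6.5; both buffers with 5 mM EDTA, 200 mM NaCl, 0.005% Brij35. Ki derived from IC50 by Cheng-Prusoff. Each value is the mean of two measurements, each done in duplicate.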

L6 = assay: Cytotoxicity against rat L6 cells after 72 hrs by Alamar blue assay; type: cell-based; conditions: L6, 72 h
Summary of the method: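 Rat skeletal myoblast L6 cells in an Alamar Blue growth-inhibition assay. Value is the mean of at least 2 measurements.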

[5] = test system: Trypanosoma brucei rhodesiense; assay: Antitrypanosomal activity against bloodstream form of Trypanosoma brucei rhodesiense STIB 900 infected in NMRI mouse assessed as reduction of parasitemia at 50 mg/kg, po administered for 3 consecutive days starting 1 day post infection measured at 24 hrs post last dose relative to control; type: functional; design: scale not given: the % may be the effect or the level left
Summary of the method: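 Female mice infected with STIB900 were dosed orally at 50 mg/kg/day on three consecutive days, starting 1 day post-infection. Compound was in 100% DMSO diluted 10-fold in distilled water, given at 0.1 mL/10 g. Tail-blood parasitaemia was measured 24 h after the last dose versus 4 untreated infected controls. Values are means of 2 mice.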

[6] = Selectivity index, ratio of IC50 for rat L6 cells to IC50 for bloodstream form of Trypanosoma brucei rhodesiense STIB 900; type: toxicity; conditions: read-out: Ratio IC50
Summary of the method: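 Ratio of L-6 rat skeletal myoblast IC50 to T. b. rhodesiense STIB 900 bloodstream trypomastigote IC50, both from Alamar Blue growth-inhibition assays. Each IC50 is the mean of at least 2 measurements.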

[7] = test system: Trypanosoma brucei rhodesiense; assay: Antitrypanosomal activity against bloodstream form of Trypanosoma brucei rhodesiense STIB 900 assessed as parasite growth inhibition after 2 hrs by Alamar blue assay; type: functional; conditions: STIB 900, 2 h
Summary of the method: (§1)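 Bloodstream STIB 900 trypomastigotes, 1x10⁴ per well, exposed to eleven 3-fold serial dilutions at 37 °C/5% CO₂ for the stated pulse time. Parasites were then pelleted and washed four times, and an aliquot was regrown 72 h drug-free in triplicate plates. Resazurin was added for 2–4 h, fluorescence read at ex 536/em 588 nm, and IC50 taken by linear regression of sigmoidal curves. Melarsoprol served as control.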

[8] = test system: Trypanosoma brucei rhodesiense; assay: Antitrypanosomal activity against bloodstream form of Trypanosoma brucei rhodesiense STIB 900 assessed as parasite growth inhibition after 6 hrs by Alamar blue assay; type: functional; conditions: STIB 900, 6 h; summary of the method: as §1
[9] = test system: Trypanosoma brucei rhodesiense; assay: Antitrypanosomal activity against bloodstream form of Trypanosoma brucei rhodesiense STIB 900 assessed as parasite growth inhibition after 16 hrs by Alamar blue assay; type: functional; conditions: STIB 900, 16 h; summary of the method: as §1
[10] = test system: Trypanosoma brucei rhodesiense; assay: Antitrypanosomal activity against bloodstream form of Trypanosoma brucei rhodesiense STIB 900 assessed as parasite growth inhibition after 24 hrs by Alamar blue assay; type: functional; conditions: STIB 900, 24 h; summary of the method: as §1
[11] = test system: Trypanosoma brucei rhodesiense; assay: Antitrypanosomal activity against bloodstream form of Trypanosoma brucei rhodesiense STIB 900 assessed as parasite growth inhibition after 48 hrs by Alamar blue assay; type: functional; conditions: STIB 900, 48 h; summary of the method: as §1

Rhodesain, sequence (Q95PM0 whole entry): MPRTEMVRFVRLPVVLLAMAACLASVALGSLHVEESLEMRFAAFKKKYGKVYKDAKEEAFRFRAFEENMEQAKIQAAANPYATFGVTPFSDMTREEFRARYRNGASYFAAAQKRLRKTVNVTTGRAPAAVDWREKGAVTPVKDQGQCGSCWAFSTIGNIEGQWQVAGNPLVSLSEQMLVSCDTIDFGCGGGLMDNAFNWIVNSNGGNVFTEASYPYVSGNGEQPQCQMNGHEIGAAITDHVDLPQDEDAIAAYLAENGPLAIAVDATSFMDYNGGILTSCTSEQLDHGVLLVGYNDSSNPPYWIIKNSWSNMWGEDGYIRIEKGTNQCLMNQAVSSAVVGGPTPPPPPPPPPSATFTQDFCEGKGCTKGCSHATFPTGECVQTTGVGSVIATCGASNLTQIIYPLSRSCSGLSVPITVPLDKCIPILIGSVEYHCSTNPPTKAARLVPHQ
Procathepsin L, sequence (P07711 whole entry): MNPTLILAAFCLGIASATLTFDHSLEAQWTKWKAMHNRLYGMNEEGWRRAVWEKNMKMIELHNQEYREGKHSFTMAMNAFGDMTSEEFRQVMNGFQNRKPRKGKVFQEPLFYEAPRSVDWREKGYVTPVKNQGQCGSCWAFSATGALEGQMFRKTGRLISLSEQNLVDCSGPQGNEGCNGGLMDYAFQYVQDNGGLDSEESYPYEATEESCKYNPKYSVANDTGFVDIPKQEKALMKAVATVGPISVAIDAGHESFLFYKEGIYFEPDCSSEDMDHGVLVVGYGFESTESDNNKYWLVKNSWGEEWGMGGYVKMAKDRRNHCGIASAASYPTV

Compound	IC50 [1] [nM]	logD at 100 µM [2]	solubility [3] [µg/mL]	Ki (Rhodesain) [nM]	Ki (Procathepsin L) [nM]	Ratio Ki [4]	IC50 (L6) [nM]	Activity [5] [%]	selectivity ratio [6]	IC50 [7] [nM]	IC50 [8] [nM]	IC50 [9] [nM]	IC50 [10] [nM]	IC50 [11] [nM]
N=C(N)c1ccc(OCCCCCOc2ccc(C(=N)N)cc2)cc1 [PENTAMIDINE]	9													
N#Cc1ccc(C[C@H](NC(=O)c2cnn(-c3ccc(F)cc3)n2)C(=O)NC2(C#N)CC2)cc1Cl	6	3.63	< 0.3	7	253	36	> 10000							
N#CC1(NC(=O)[C@H](Cc2ccc(OC(F)(F)F)c(Cl)c2)NC(=O)c2cnn(-c3ccncc3)n2)CC1	0.6	3.69	5.2 (≈ 10 µM)	16	82	5	> 10000	43.3						
CC1CS(=O)(=O)CCN1/N=C/c1ccc([N+](=O)[O-])o1 (stereo not given) [NIFURTIMOX]	1440													
N#CC1(NC(=O)[C@H](Cc2ccc(OC(F)(F)F)c(Cl)c2)NC(=O)c2cnn(C3CCNC3)n2)CC1 (stereo not given in full)	0.2	1.33	253 (≈ 494 µM)	93	14	0.2	56000	0.4	280000					
N#CC1(NC(=O)[C@H](Cc2ccc(OC(F)(F)F)c(Cl)c2)NC(=O)c2cnn(C3COC3)n2)CC1	3	2.58	4 (≈ 8.02 µM)	31	25	0.8	96000	43.1	32000					
N#CC1(NC(=O)[C@H](Cc2ccc(Cl)c(Cl)c2)NC(=O)c2cnn(C3CC(F)(F)C3)n2)CC1	8			18	64	3.6	54800	15.8	6840					
N#CC1(NC(=O)[C@H](Cc2ccc(OC(F)(F)F)c(Cl)c2)NC(=O)c2cnn(-c3ccc(Br)cc3)n2)CC1	28		< 0.3	25	1080	43	7600		271					
N#CC1(NC(=O)[C@H](Cc2ccc(OCC3CC3)c(Cl)c2)NC(=O)c2cnn(-c3ccc(F)cc3)n2)CC1	27 to 190			9 to 16	181 to 314	18 to 507								
N#CC1(NC(=O)[C@H](Cc2ccc(OC(F)(F)F)c(Cl)c2)NC(=O)c2cnn(C3CCOCC3)n2)CC1	13	3.33	90 (≈ 171 µM)	18	112	6.2	> 100000							
N#CC1(NC(=O)[C@H](Cc2ccc(OC(F)(F)F)c(Cl)c2)NC(=O)c2cnn(C3CCCCC3)n2)CC1	6		0.3 (≈ 0.572 µM)	12	82	6.8	31000		5170					
N#CC1(NC(=O)[C@H](Cc2ccc(Cl)c(Cl)c2)NC(=O)c2cnn(C3CCC3)n2)CC1	4			71	7	0.1	58200		14600					
N#CC1(NC(=O)[C@H](Cc2ccc(Cl)cc2)NC(=O)c2cnn(-c3ccc(F)cc3)n2)CC1	6	3.97	< 0.3	3	1520	507	> 10000							
N#CC1(NC(=O)[C@H](Cc2ccc(OC(F)(F)F)c(Cl)c2)NC(=O)c2cnn(C3CCC3)n2)CC1	1	3.88	11 (≈ 22.1 µM)	11	11	1	48000		48000					
Nc1nc(N)nc(Nc2ccc([As]3SCC(CO)S3)cc2)n1 (stereo not given) [MELARSOPROL]	4 to 9									> 180	99	86	44	26
Cc1ccc(C(=O)Nc2ccc(S(=O)(=O)O)c3cc(S(=O)(=O)O)cc(S(=O)(=O)O)c23)cc1NC(=O)c1cccc(NC(=O)Nc2cccc(C(=O)Nc3cc(C(=O)Nc4ccc(S(=O)(=O)O)c5cc(S(=O)(=O)O)cc(S(=O)(=O)O)c45)ccc3C)c2)c1 [SURAMIN]	46													
